The test system of data set [1] is Mycobacterium tuberculosis. As to the kind of experiment: Antimycobacterial activity against recombinant Mycobacterium tuberculosis H37Rv expressed in green fluorescence protein by measuring increase in fluorescence after 10 days in presence of middlebrook 7H9/OADC medium by GFP reporter gene assay. The following applies: 240 h, time 10 day. In kind it is functional.

The test system of data set [2] is Clostridioides difficile. Put plainly: Antibacterial activity against Clostridium difficile incubated for 48 hrs by microbroth dilution method. Type of data set: functional. In short, it runs like this: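 Per CLSI, anaerobic broth microdilution in Brucella broth with hemin, vitamin K and 5% laked horse blood. Isolates pre-grown anaerobically on supplemented Brucella blood agar, 35–37 °C, 44–48 h. Inoculum at 0.5 McFarland, diluted 1:10. 2-fold drug series from DMSO, 16–0.015 µg/mL. Incubated anaerobically at 35–37 °C and read at 46 h. MIC is the lowest concentration inhibiting visible growth.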
(In broth dilution the organism is exposed to a series of concentrations in liquid medium.)

Data set [3] concerns Clostridioides difficile. As to the kind of experiment: Antibacterial activity against Clostridium difficile BAA-1805 incubated for 46 hrs in anaerobic condition by CLSI-based broth microdilution assay. In kind it is functional.
The nature of data set [4]: Aqueous solubility of the compound in phosphate buffer at pH 7 after 5 hrs by UHPLC analysis. Type of data set: physicochemical. In short, it runs like this:
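Solid added to 1.0 mL pH 7 phosphate buffer containing 50 µg/mL caffeine internal standard until saturated. Stirred 5 h at room temperature, passed through a 0.22 µm filter, then run on C18 UHPLC with a water/MeCN + 0.1 % HCOOH gradient. Analyte/IS peak-area ratio was converted to concentration using a linear calibration from MeOH standards at 50–500 µg/mL.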

Data set [5] has as its system Clostridioides difficile. As to the kind of experiment: Antibacterial activity against Clostridium difficile ATCC 9689 incubated for 46 hrs in anaerobic condition by CLSI-based broth microdilution assay. Type of data set: functional. The following applies: ATCC 9689 = DSM 1296.
Data set [6] deals with Clostridioides difficile. As to the kind of experiment: Antibacterial activity against Clostridium difficile 5680 incubated for 46 hrs in anaerobic condition by CLSI-based broth microdilution assay. In kind it is functional.
For data set [7], the system named is Clostridioides difficile. Put plainly: Antibacterial activity against Clostridium difficile 8260 incubated for 46 hrs in anaerobic condition by CLSI-based broth microdilution assay. Type of data set: functional.
Data set [8] deals with Clostridioides difficile. Put plainly: Antibacterial activity against Clostridium difficile 8282 incubated for 46 hrs in anaerobic condition by CLSI-based broth microdilution assay. Type of data set: functional.
For data set [9], the system named is Staphylococcus aureus. Put plainly: Antibacterial activity against Staphylococcus aureus ATCC 29213 incubated overnight by broth dilution method. Type of data set: functional. In short, it runs like this:
(§1)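 Strains pre-grown overnight at 37 °C on Mueller Hinton II agar; CLSI broth dilution, inoculum about 7.5 × 10^5 CFU/well. Compounds taken from 1.0 mg/mL stocks in 50 % methanol/H2O, diluted in H2O as 2-fold series. Plates held at 37 °C overnight; MIC read visually as lowest concentration with no growth.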

The subject of data set [10] is Bacillus subtilis. As to the kind of experiment: Antibacterial activity against Bacillus subtilis DSM3256 incubated overnight by broth dilution method. Type of data set: functional. In short, it runs like this:
as §1

In data set [11] the test system is Clostridioides difficile. Put plainly: Antibacterial activity against Clostridium difficile ATCC 43255 incubated for 46 hrs in anaerobic condition by CLSI-based broth microdilution assay. In kind it is functional.
Data set [12] deals with Clostridioides difficile. Put plainly: Antibacterial activity against Clostridium difficile 8290 incubated for 46 hrs in anaerobic condition by CLSI-based broth microdilution assay. In kind it is functional.
The subject of data set [13] is Clostridioides difficile. Put plainly: Antibacterial activity against Clostridium difficile ATCC 700057 incubated for 46 hrs in anaerobic condition by CLSI-based broth microdilution assay. In kind it is functional.
The test system of data set [14] is Staphylococcus aureus. Put plainly: Antibacterial activity against Staphylococcus aureus by CLSI-based broth microdilution method. In kind it is functional. An outline of the steps: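 S. aureus ATCC29213 grown overnight at 37 °C on MH II agar. MIC by CLSI broth dilution at about 7.5 × 10^5 CFU/well. Compounds diluted 2-fold in water from 1.0 mg/mL stocks in 50% methanol. Plates incubated overnight at 37 °C. MIC is the lowest concentration with no growth, read by eye.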

Data set [15] has as its system Clostridioides difficile. Put plainly: Antibacterial activity against Clostridium difficile under anaerobic condition by CLSI-based broth microdilution assay. Type of data set: functional. In short, it runs like this: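 Isolates streaked on Brucella agar with hemin, vitamin K and 5% sheep blood, anaerobic 35–37°C, 44–48 h. CLSI broth microdilution in Brucella broth with hemin, vitamin K, 5% laked horse blood. Test agents in DMSO, 2-fold series, 16–0.015 µg/mL. Inoculum from a 0.5 McFarland suspension diluted 1:10. Incubated anaerobically 35–37°C, read at 46 h; MIC = lowest concentration inhibiting visible growth.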

The subject of data set [16] is Clostridioides difficile. Put plainly: Antibacterial activity against Clostridium difficile BAA-1875 incubated for 46 hrs in anaerobic condition by CLSI-based broth microdilution assay. In kind it is functional.
Data set [17] has as its system Clostridioides difficile. Put plainly: Antibacterial activity against Clostridium difficile 8264 incubated for 46 hrs in anaerobic condition by CLSI-based broth microdilution assay. In kind it is functional.

Our source for the MIC90, MIC and solubility values is ChEMBL document CHEMBL4665898, “Semisynthetic Analogs of the Antibiotic Fidaxomicin-Design, Synthesis, and Biological Evaluation” (ACS Med Chem Lett, 2020).

In brackets after ≈: the same amount, converted by molar mass. A value given as a limit tells only on which side of the number the result lay.

On to `CCc1c(Cl)c(O)c(Cl)c(O)c1C(=O)O[C@@H]1[C@@H](O)[C@@H](OC)[C@@H](OC/C2=C\C=C\C[C@H](O)/C(C)=C/[C@H](CC)[C@@H](O[C@@H]3OC(C)(C)[C@@H](OC(=O)C(C)C)[C@H](O)[C@@H]3O)/C(C)=C/C(C)=C/C[C@@H]([C@@H](C)O)OC2=O)O[C@H]1C`, for which, in [1], the MIC90 was found to be 0.25 µg/mL. The MIC is 0.25 µg/mL (≈ 0.236 µM) in data set [2]; 0.12 µg/mL (≈ 0.113 µM) in data set [3]; at most 0.015 µg/mL in data set [5]; 0.06 µg/mL (≈ 0.0567 µM) in data set [6]; 0.06 µg/mL (≈ 0.0567 µM) in data set [7]; 0.03 µg/mL (≈ 0.0284 µM) in [8]. The MIC was found to be 8 µg/mL (≈ 7.56 µM) in data set [9]; 8 µg/mL (≈ 7.56 µM) in data set [10]; 0.03 µg/mL (≈ 0.0284 µM) in data set [11]; 0.03 µg/mL (≈ 0.0284 µM) in data set [12]; 0.03 µg/mL (≈ 0.0284 µM) in [13]; 2 µg/mL (≈ 1.89 µM) in [14]. Further, the MIC in data set [15] turned out to be 0.012 µg/mL (≈ 0.0113 µM); in [16], 0.03 µg/mL (≈ 0.0284 µM); in data set [17], 0.12 µg/mL (≈ 0.113 µM). The solubility at 5 h in [4] was determined as 84 µg/mL (≈ 79.4 µM).
Consider `CCc1c(Cl)c(OCC(=O)N2CCNCC2)c(Cl)c(O)c1C(=O)O[C@@H]1[C@@H](O)[C@@H](OC)[C@@H](OC/C2=C\C=C\C[C@H](O)/C(C)=C/[C@H](CC)[C@@H](O[C@@H]3OC(C)(C)[C@@H](OC(=O)C(C)C)[C@H](O)[C@@H]3O)/C(C)=C/C(C)=C/C[C@@H]([C@@H](C)O)OC2=O)O[C@H]1C`, for which, in data set [1], the MIC90 stood at 1 µg/mL. Moreover, the MIC in data set [3] is 0.5 µg/mL (≈ 0.422 µM); in data set [5] it was 0.03 µg/mL (≈ 0.0253 µM); in [6] it was 0.5 µg/mL (≈ 0.422 µM); in data set [7], 0.03 µg/mL (≈ 0.0253 µM); in [8] it was 0.06 µg/mL (≈ 0.0507 µM); in data set [9], above 64 µg/mL. Moreover, the MIC is above 64 µg/mL in [10]; 0.5 µg/mL (≈ 0.422 µM) in data set [11]; 0.25 µg/mL (≈ 0.211 µM) in data set [12]; 0.25 µg/mL (≈ 0.211 µM) in data set [13]; 0.5 µg/mL (≈ 0.422 µM) in [16]; 0.5 µg/mL (≈ 0.422 µM) in data set [17]. The same molecule came in with a solubility at 5 h in [4] of 81 µg/mL (≈ 68.4 µM).

By MIC90 is commonly meant the lowest concentration that inhibits either 90% of growth or 90% of the strains tested, depending on the study. What is called MIC is the smallest concentration in the dilution series that meets the test's criterion for growth inhibition. Higher therefore signals weaker potency. Broadly, the solubility is how much of the substance goes into solution per volume.
